# Measured values: ChEMBL document CHEMBL1134236, “Anti-MRSA cephems. Part 1: C-3 substituted thiopyridinium derivatives” (Bioorg Med Chem Lett, 2001)
# What was measured:
# Staphylococcus aureus [1] = experiment: Dose required for protective activity against methicillin-resistant Staphylococcus aureus (MRSA) A27223 in mouse following i.m. administration.; conditions: im, read-out: PD50
# Staphylococcus aureus [2] = experiment: Minimum inhibitory concentration against methicillin-resistant Staphylococcus aureus (MRSA) A27223; type: functional
# Outline: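 Broth microdilution per NCCLS in Mueller-Hinton broth with 2% NaCl. Inoculum about 5×10⁵ CFU/mL, incubated at 35 °C for 24 h. MIC is the lowest drug concentration that inhibits all visible growth.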
# Staphylococcus aureus [3] = experiment: Minimum inhibitory concentration against methicillin-resistant Staphylococcus aureus (MRSA) A27223 in the presence of 50% calf serum.; type: functional
# Outline: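 NCCLS broth MIC in Mueller-Hinton broth with 2% NaCl plus 50% calf serum. Inoculum about 5×10⁵ CFU/mL, incubated at 35 °C for 24 h. Read as the lowest concentration with no visible growth.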
# Enterococcus faecium [4] = experiment: Minimum inhibitory concentration against Enterococcus faecium Amp. R. Vanco. S A28156; type: functional
# Outline: (§1)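 Broth dilution MIC under standard NCCLS-recommended conditions. The MIC was read as the lowest drug concentration giving no visible growth. Where the line states it, 50% calf serum was added.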
# Enterococcus faecalis [5] = experiment: Minimum inhibitory concentration against Enterococcus faecalis A20688; type: functional
# Outline: as §1
# Staphylococcus aureus [6] = experiment: Minimum inhibitory concentration against Staphylococcus aureus A9606 with 50% calf serum; type: functional
# Outline: as §1
# Staphylococcus aureus [7] = experiment: Minimum inhibitory concentration against Staphylococcus aureus / Homo MR A27295; type: functional
# Outline: (§2)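 Broth MIC under NCCLS standard conditions in Mueller-Hinton broth plus 2% NaCl. Inoculum was about 5×10⁵ CFU/mL, incubated at 35 °C for 24 h. The endpoint was the lowest drug concentration inhibiting all visible growth. Where the line states it, 50% calf serum was added.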
# [8] = test system: Staphylococcus haemolyticus; experiment: Minimum inhibitory concentration against Staphylococcus haemolyticus A21638; type: functional
# Outline: as §1
# Staphylococcus aureus [9] = experiment: Minimum inhibitory concentration against Staphylococcus aureus / Homo MR A27226; type: functional
# Outline: as §2
# Streptococcus pneumoniae [10] = experiment: Minimum inhibitory concentration against penicillin resistant Streptococcus pneumoniae A28272; type: functional
# [11] = test system: Staphylococcus epidermidis; experiment: Minimum inhibitory concentration against Staphylococcus epidermidis A24548; type: functional
# Outline: as §1
# [12] = test system: Staphylococcus epidermidis; experiment: Minimum inhibitory concentration against Staphylococcus epidermidis / MR A25783; type: functional
# Outline: as §1
# Staphylococcus aureus [13] = experiment: Minimum inhibitory concentration against Staphylococcus aureus / + 50% calf serum A27223; type: functional
# Outline: as §2
# Staphylococcus aureus [14] = experiment: Minimum inhibitory concentration against Staphylococcus aureus / Pen.- A9497; type: functional
# Outline: as §1
# Staphylococcus aureus [15] = experiment: Minimum inhibitory concentration against Staphylococcus aureus / Hetero MR A27217; type: functional
# Outline: as §2
# Streptococcus pyogenes = experiment: Minimum inhibitory concentration against Streptococcus pyogenes Todd Hewitt A9604; type: functional
# Outline: as §1
# [16] = test system: Staphylococcus haemolyticus; experiment: Minimum inhibitory concentration against Staphylococcus haemolyticus / Homo MR A27229; type: functional
# Outline: as §1
# Enterococcus faecalis [17] = experiment: Minimum inhibitory concentration against Enterococcus faecalis A20688 with 50% calf serum; type: functional
# Outline: as §1
# Staphylococcus aureus [18] = experiment: Minimum inhibitory concentration against Staphylococcus aureus / Homo MR A27223; type: functional
# Outline: as §2
# Staphylococcus aureus [19] = experiment: Minimum inhibitory concentration against Staphylococcus aureus / Hetero MR A27218; type: functional
# Outline: as §2
# Streptococcus pneumoniae [20] = experiment: Minimum inhibitory concentration against Streptococcus pneumoniae / Pen.I A27881; type: functional
# Outline: as §1
# Staphylococcus aureus [21] = experiment: Minimum inhibitory concentration against Staphylococcus aureus / Pen.+ A9606; type: functional
# Outline: as §1
# Staphylococcus aureus [22] = experiment: Minimum inhibitory concentration against Staphylococcus aureus / MR. P- A27225; type: functional
# Outline: as §2
# Staphylococcus aureus [23] = experiment: Minimum inhibitory concentration against Staphylococcus aureus A27218 with 50% calf serum; type: functional
# Outline: as §2
# [24] = test system: Staphylococcus epidermidis; experiment: Minimum inhibitory concentration against Staphylococcus epidermidis / Imipenem A27368; type: functional
# Outline: as §1
# Staphylococcus aureus [25] = experiment: Minimum inhibitory concentration against Staphylococcus aureus A20241 /MS/Pen.; type: functional
# Outline: as §1
# Enterococcus faecium [26] = experiment: Minimum inhibitory concentration against Enterococcus faecium A24885; type: functional
# Outline: as §1
# Staphylococcus aureus [27] = experiment: Minimum inhibitory concentration against Staphylococcus aureus / Homo MR A27621; type: functional
# Outline: as §2
structure (smiles),measurement,setting,value
C[n+]1ccc(SCC2=C(C(=O)[O-])N3C(=O)[C@@H](NC(=O)CSc4cc(Cl)ccc4Cl)[C@H]3SC2)cc1CCCC(=O)O,ED50,Staphylococcus aureus [1],5.2 mg/kg
same,MIC,Staphylococcus aureus [2],4 µg/mL
same,MIC,Staphylococcus aureus [3],8 µg/mL
NCCC[n+]1ccc(SCC2=C(C(=O)O)N3C(=O)[C@@H](NC(=O)CSc4cc(Cl)ccc4Cl)[C@H]3SC2)cc1CCC(=O)O.O=C(O)C(F)(F)F.O=C([O-])C(F)(F)F,MIC,Enterococcus faecium [4],64 µg/mL
same,MIC,Enterococcus faecalis [5],0.5 µg/mL
same,MIC,Staphylococcus aureus [6],0.125 µg/mL
same,MIC,Staphylococcus aureus [7],4 µg/mL
same,ED50,Staphylococcus aureus [1],2.1 mg/kg
same,MIC,[8],0.06 µg/mL
same,MIC,Staphylococcus aureus [9],1 µg/mL
same,MIC,Streptococcus pneumoniae [10],0.06 µg/mL
same,MIC,[11],0.03 µg/mL
same,MIC,[12],0.25 µg/mL
same,MIC,Staphylococcus aureus [13],2 µg/mL
same,MIC,Staphylococcus aureus [14],0.007 µg/mL
same,MIC,Staphylococcus aureus [15],0.5 µg/mL
same,MIC,Staphylococcus aureus [2],2 µg/mL
same,MIC,Streptococcus pyogenes,0.003 µg/mL
same,MIC,[16],2 µg/mL
same,MIC,Enterococcus faecalis [17],1 µg/mL
same,MIC,Staphylococcus aureus [18],2 µg/mL
same,MIC,Staphylococcus aureus [19],0.5 µg/mL
same,MIC,Staphylococcus aureus [3],2 µg/mL
same,MIC,Streptococcus pneumoniae [20],0.003 µg/mL
same,MIC,Staphylococcus aureus [21],0.125 µg/mL
same,MIC,Staphylococcus aureus [22],1 µg/mL
same,MIC,Staphylococcus aureus [23],1 µg/mL
same,MIC,[24],0.25 µg/mL
same,MIC,Staphylococcus aureus [25],0.125 µg/mL
same,MIC,Enterococcus faecium [26],2 µg/mL
same,MIC,Staphylococcus aureus [27],1 µg/mL
Cc1cc(SCC2=C(C(=O)O)N3C(=O)[C@@H](NC(=O)CSc4cc(Cl)ccc4Cl)[C@H]3SC2)cc(CCC(=O)O)[n+]1CCCN.O=C(O)C(F)(F)F.O=C([O-])C(F)(F)F,MIC,Enterococcus faecium [4],64 µg/mL
same,MIC,Enterococcus faecalis [5],0.5 µg/mL
same,MIC,Staphylococcus aureus [6],0.25 µg/mL
same,MIC,Staphylococcus aureus [7],2 µg/mL
same,ED50,Staphylococcus aureus [1],2.5 mg/kg
same,MIC,[8],0.125 µg/mL
same,MIC,Staphylococcus aureus [9],0.5 µg/mL
same,MIC,Streptococcus pneumoniae [10],0.25 µg/mL
same,MIC,[11],0.03 µg/mL
same,MIC,[12],0.25 µg/mL
same,MIC,Staphylococcus aureus [13],4 µg/mL
same,MIC,Staphylococcus aureus [14],0.007 µg/mL
same,MIC,Staphylococcus aureus [15],0.5 µg/mL
same,MIC,"Staphylococcus aureus [2]; Staphylococcus aureus, read-out: MIC",1 µg/mL
same,MIC,Streptococcus pyogenes,0.0005 µg/mL
same,MIC,[16],2 µg/mL
same,MIC,Enterococcus faecalis [17],4 µg/mL
same,MIC,Staphylococcus aureus [18],1 µg/mL
same,MIC,Staphylococcus aureus [19],0.5 µg/mL
same,MIC,Staphylococcus aureus [3],4 µg/mL
same,MIC,Streptococcus pneumoniae [20],0.06 µg/mL
same,MIC,Staphylococcus aureus [21],0.125 µg/mL
same,MIC,Staphylococcus aureus [22],0.5 µg/mL
same,MIC,Staphylococcus aureus [23],1 µg/mL
same,MIC,[24],0.5 µg/mL
same,MIC,Staphylococcus aureus [25],0.25 µg/mL
same,MIC,Enterococcus faecium [26],2 µg/mL
same,MIC,Staphylococcus aureus [27],1 µg/mL
Cc1cc(SCC2=C(C(=O)O)N3C(=O)[C@@H](NC(=O)CSc4cc(Cl)ccc4Cl)[C@H]3SC2)cc(CCC(=O)O)[n+]1CCN.O=C(O)C(F)(F)F.O=C([O-])C(F)(F)F,ED50,Staphylococcus aureus [1],3.9 mg/kg
same,MIC,Staphylococcus aureus [2],2 µg/mL
same,MIC,Staphylococcus aureus [3],2 µg/mL
Cc1cc(SCC2=C(C(=O)[O-])N3C(=O)[C@@H](NC(=O)CSc4cc(Cl)ccc4Cl)[C@H]3SC2)cc(CCC(=O)O)[n+]1Cc1cccs1,ED50,Staphylococcus aureus [1],> 23 mg/kg
same,MIC,Staphylococcus aureus [2],4 µg/mL
same,MIC,Staphylococcus aureus [3],8 µg/mL
Cc1cc(SCC2=C(C(=O)[O-])N3C(=O)[C@@H](NC(=O)CSc4cc(Cl)ccc4Cl)[C@H]3SC2)cc(CCc2ccccc2)[n+]1CCS(=O)(=O)O,ED50,Staphylococcus aureus [1],> 25 mg/kg
same,MIC,Staphylococcus aureus [2],2 µg/mL
same,MIC,Staphylococcus aureus [3],4 µg/mL
C=CCCc1cc(SCC2=C(C(=O)[O-])N3C(=O)[C@@H](NC(=O)CSc4cc(Cl)ccc4Cl)[C@H]3SC2)cc(C)[n+]1CC[C@@H](O)C(=O)O,ED50,Staphylococcus aureus [1],19.2 mg/kg
same,MIC,Staphylococcus aureus [2],4 µg/mL
same,MIC,Staphylococcus aureus [3],8 µg/mL
Cc1cc(SCC2=C(C(=O)[O-])N3C(=O)[C@@H](NC(=O)CSc4cc(Cl)ccc4Cl)[C@H]3SC2)cc(CCC(=O)O)[n+]1CCO,ED50,Staphylococcus aureus [1],8.4 mg/kg
same,MIC,Staphylococcus aureus [2],2 µg/mL
same,MIC,Staphylococcus aureus [3],4 µg/mL
Cc1cc(SCC2=C(C(=O)[O-])N3C(=O)[C@@H](NC(=O)CSc4cc(Cl)ccc4Cl)[C@H]3SC2)cc(CCc2ccc(Cl)s2)[n+]1CC[C@@H](O)C(=O)O,ED50,Staphylococcus aureus [1],> 23 mg/kg
same,MIC,Staphylococcus aureus [2],8 µg/mL
same,MIC,Staphylococcus aureus [3],8 µg/mL
